Nine molecules from ChEMBL document CHEMBL3396961, “Novel pyrazole-5-carboxamide and pyrazole-pyrimidine derivatives: synthesis and anticancer activity” (Eur J Med Chem, 2015) can be followed below.

Experiment [1] concerns MGC-803. As to the kind of experiment: Cytotoxicity against human MGC803 cells after 48 hrs by MTT assay. The class given is functional, cell-based. Conditions: MGC-803, 48 h. The procedure, abridged: (§1)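 Cells were grown to log phase in RPMI 1640 with 10% FBS and seeded at 3×10^4 cells/mL. After 24 h preincubation (37 °C, 5% CO2) they were exposed 48 h to preset concentrations, 6 wells each; vehicle 0.1% DMSO, 5-fluorouracil as reference. MTT (2.5 mg/mL in PBS) for 4 h, formazan dissolved in DMSO, A570 read. IC50 taken at 50% survival; mean ± SD of three experiments in triplicate.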
For orientation: Formazan colour is commonly taken as a measure of viable cells.

The test system of another experiment is Bcap37. As to the kind of experiment: Cytotoxicity against human Bcap37 cells after 48 hrs by MTT assay. The class given is functional, cell-based. To be noted: Bcap37, 48 h. A digest of the protocol: as §1
Experiment [2] in a line: Cytotoxicity against human SGC7901 cells after 48 hrs by MTT assay. The class given is functional, cell-based. To be noted: SGC-7901, 48 h. A digest of the protocol: as §1
Experiment [3] concerns the target Telomerase reverse transcriptase (Homo sapiens, UniProt O14746). The experiment is described as follows: Inhibition of telomerase in human MGC803 cells after 24 hrs by TRAP-PCR-ELISA. The class given is cell-based, MGC-803. On the technique in general: ELISA stands for enzyme-linked immunosorbent assay.
Experiment [4] has as its system MGC-803. The experiment is described as follows: Cell cycle arrest in human MGC803 cells assessed as accumulation at S phase at 3 uM after 48 hrs by propidium iodide staining-based flow cytometry (reference value: 30.38%). The class given is functional. (In general: A flow cytometer gives signals particle by particle.)
Experiment [5] has as its system MGC-803. The experiment is described as follows: Cell cycle arrest in human MGC803 cells assessed as accumulation at G1 phase at 3 uM after 48 hrs by propidium iodide staining-based flow cytometry (reference value: 62.91%). The class given is functional.
The test system of experiment [6] is MGC-803. As to the kind of experiment: Cell cycle arrest in human MGC803 cells assessed as accumulation at G2 phase at 3 uM after 48 hrs by propidium iodide staining-based flow cytometry (reference value: 6.7%). The class given is functional.

Sequence of Telomerase reverse transcriptase (O14746 whole entry): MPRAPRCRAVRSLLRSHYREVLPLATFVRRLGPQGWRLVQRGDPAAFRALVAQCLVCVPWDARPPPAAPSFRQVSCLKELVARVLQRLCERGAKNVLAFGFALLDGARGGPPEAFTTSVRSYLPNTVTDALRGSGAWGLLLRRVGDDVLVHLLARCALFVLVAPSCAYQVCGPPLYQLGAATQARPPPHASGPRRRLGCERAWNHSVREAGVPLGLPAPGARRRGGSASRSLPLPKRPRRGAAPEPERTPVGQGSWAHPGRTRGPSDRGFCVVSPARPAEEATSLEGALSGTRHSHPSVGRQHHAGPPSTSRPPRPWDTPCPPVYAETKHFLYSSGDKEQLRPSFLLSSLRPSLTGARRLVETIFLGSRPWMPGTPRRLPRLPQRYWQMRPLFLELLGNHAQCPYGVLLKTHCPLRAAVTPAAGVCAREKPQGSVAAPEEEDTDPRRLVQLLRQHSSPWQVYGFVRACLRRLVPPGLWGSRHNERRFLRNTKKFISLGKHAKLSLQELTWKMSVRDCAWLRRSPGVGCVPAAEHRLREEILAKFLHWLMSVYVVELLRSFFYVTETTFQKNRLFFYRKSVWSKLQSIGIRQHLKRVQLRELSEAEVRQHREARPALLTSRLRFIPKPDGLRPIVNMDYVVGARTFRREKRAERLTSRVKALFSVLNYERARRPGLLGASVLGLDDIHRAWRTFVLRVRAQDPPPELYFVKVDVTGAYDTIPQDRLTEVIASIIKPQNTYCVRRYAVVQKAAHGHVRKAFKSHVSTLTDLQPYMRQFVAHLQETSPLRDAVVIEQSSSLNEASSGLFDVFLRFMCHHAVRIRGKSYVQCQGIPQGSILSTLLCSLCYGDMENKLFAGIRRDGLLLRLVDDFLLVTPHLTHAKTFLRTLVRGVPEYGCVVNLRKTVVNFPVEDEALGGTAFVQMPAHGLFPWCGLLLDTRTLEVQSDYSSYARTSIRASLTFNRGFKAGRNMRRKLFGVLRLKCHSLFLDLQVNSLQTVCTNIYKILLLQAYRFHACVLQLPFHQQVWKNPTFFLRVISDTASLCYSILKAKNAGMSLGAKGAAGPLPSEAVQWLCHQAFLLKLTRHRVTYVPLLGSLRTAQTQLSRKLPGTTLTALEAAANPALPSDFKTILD

For the molecule `CCCc1nn(C)c(C(N)=O)c1NC(=O)/C=C/c1ccccc1`, the IC50 (as a rule, the point on the concentration scale where inhibition reaches its midpoint) in the experiment with MGC-803 [1] was determined as 3.44 µM; with Bcap37 it was 46.7 µM; in experiment [2], 8.11 µM; in experiment [3], 1.98 µM.

Consider `CCCc1nn(C)c(C(N)=O)c1NC(=O)c1cc(OC)c(OC)c(OC)c1`, for which the IC50 with MGC-803 [1] is 4.57 µM; with Bcap37, 40.4 µM; in experiment [2], 13.4 µM; in experiment [3] it was 7.87 µM.

Turning to `CCCc1nn(C)c(C(N)=O)c1NC(=O)/C=C/c1cc(OC)c(OC)c(OC)c1`, the IC50 in the experiment with MGC-803 [1] amounted to 4.24 µM; in the experiment on Bcap37, 55.7 µM; in experiment [2], 12.8 µM; in experiment [3], 3.49 µM.

Regarding `CCCc1nn(C)c(C(N)=O)c1NC(=O)c1cc(OC)c(OC)cc1OC`, the IC50 with MGC-803 [1] came to 29.5 µM; with Bcap37 it was 33.5 µM; in experiment [2], 34.8 µM; in experiment [3], 12.2 µM.

Consider `CCCc1nn(C)c(C(N)=O)c1NC(=O)/C=C/c1ccco1`, for which the IC50 in the experiment with MGC-803 [1] was determined as 3.01 µM; with Bcap37 it was 10.5 µM; in experiment [2], 8.3 µM; in experiment [3], 1.02 µM. For the same molecule, the Activity amounted to 42.2% in the experiment with MGC-803 [4], 59.82% in the experiment on MGC-803 [5] and 2.46% in the experiment on MGC-803 [6].

As to `CCCc1nn(C)c2c(=O)[nH]c(/C=C/c3ccccc3)nc12`, the IC50 in the experiment on MGC-803 [1] came to 22.6 µM; in the experiment with Bcap37 it was 45.3 µM; in experiment [2] it was 17.2 µM.

For `CCCc1nn(C)c2c(=O)[nH]c(/C=C/c3cc(OC)c(OC)c(OC)c3)nc12`, the IC50 in the experiment with MGC-803 [1] was determined as 32.8 µM; in the experiment on Bcap37, 37.4 µM; in experiment [2] it was 25.7 µM; in experiment [3], 19 µM.

As to `CCCc1nn(C)c2c(=O)[nH]c(/C=C/c3ccco3)nc12`, the IC50 turned out to be 7.14 µM with MGC-803 [1], 28.7 µM in the experiment on Bcap37, 10.3 µM in experiment [2] and 15.2 µM in experiment [3].

In the case of `O=c1[nH]cc(F)c(=O)[nH]1` [FLUOROURACIL], the results for the IC50 (with Bcap37; in experiment [2]) were 5.18 µM and 6.56 µM, respectively.
